Test results taken from ChEMBL document CHEMBL1150649, “Neoclerodane and labdane diterpenoids from Plectranthus ornatus” (2002).
Converted amounts (≈) assume the structure as drawn. The source made the active and inactive calls. The calls are words filed in the database; no cut-off is given here.

Columns and labels:
[1] = tested on: Candida albicans; test: Antimicrobial activities against Candida albicans CIP 3153A by broth microdilution method; format: functional
Procedure, shortened: (§1)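 Test compounds were dissolved in DMSO and serially diluted in Mueller-Hinton broth over 250 to 3.9 µg/mL. Broth microdilution followed NCCLS guidelines. MIC was the lowest concentration showing no microbial growth compared with a compound-free control.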

[2] = tested on: Escherichia coli; test: Antimicrobial activities against Escherichia coli ATCC 25922 by broth microdilution method; format: functional; procedure, shortened: as §1
[3] = tested on: Nakaseomyces glabratus; test: Antimicrobial activities against Candida glabrata by broth microdilution method; format: functional; procedure, shortened: as §1
[4] = tested on: Candida tropicalis; test: Antimicrobial activities against Candida tropicalis by broth microdilution method; format: functional; procedure, shortened: as §1
[5] = tested on: Pseudomonas aeruginosa; test: Antimicrobial activities against Pseudomonas aeruginosa ATCC 27853 by broth microdilution method; format: functional; procedure, shortened: as §1
[6] = tested on: Pichia kudriavzevii; test: Antimicrobial activities against Candida krusei by broth microdilution method; format: functional; procedure, shortened: as §1
[7] = tested on: Meyerozyma guilliermondii; test: Antimicrobial activities against Candida guilliermondii by broth microdilution method; format: functional; procedure, shortened: as §1
[8] = tested on: Staphylococcus aureus; test: Antimicrobial activities against Staphylococcus aureus ATCC 25923 by broth microdilution method; format: functional; procedure, shortened: as §1
[9] = tested on: Staphylococcus aureus; test: Antimicrobial activities against Staphylococcus aureus ATCC 25923 by […]; format: functional, organism-based

MIC [1] [µg/mL]	MIC [2] [µg/mL]	MIC [3] [µg/mL]	MIC [4] [µg/mL]	MIC [5] [µg/mL]	MIC [6] [µg/mL]	MIC [7] [µg/mL]	MIC [8] [µg/mL]	Compound	Activity [9]
62.5 (≈ 160 µM)	≥ 125	62.5 (≈ 160 µM)	62.5 (≈ 160 µM)	≥ 125	62.5 (≈ 160 µM)	62.5 (≈ 160 µM)	≥ 125	COC(=O)/C=C(\C)C[C@@H](OC(C)=O)[C@@]1(C)[C@H](C)CC[C@@]2(C)C(C)=CC(=O)C[C@H]12 [PLECTRORNATIN A]	–
62.5 (≈ 149 µM)	≥ 125	62.5 (≈ 149 µM)	62.5 (≈ 149 µM)	≥ 125	62.5 (≈ 149 µM)	62.5 (≈ 149 µM)	≥ 125	C=C[C@@]1(C)CC(=O)[C@@H]2[C@@]3(C)[C@@H](OC(C)=O)CCC(C)(C)[C@@H]3[C@H](OC(C)=O)C[C@@]2(C)O1 (relative stereo) [PLECTRORNATIN C]	–
–	–	–	–	–	–	–	–	C=C[C@@]1(C)CC(=O)[C@@H]2[C@@]3(C)[C@@H](O)CCC(C)(C)[C@@H]3[C@H](OC(C)=O)C[C@@]2(C)O1 (relative stereo)	Active
